The list is not random: actives were taken first. Their share in the collection is about 1.5%.
CAL PDZ FP-1 – inhibitors of human CAL PDZ peptide binding. Q9HD26. purified CAL PDZ, TMR-peptide fluorescence polarization, 1 h. inhibition, % at 20 µM. 330,000 tested, 0.02% active. AID 504414;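 active = highest replicate inhibition of at least 40%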;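 note: plate controls were DMSO neutral control wells for no effect and unlabeled competitor peptide control wells for full effect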
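Material: tagged CAL PDZ protein CerCALP, purified; buffer or medium: sodium phosphate/NaCl buffer pH 7.4 with TCEP, IgG, Thesit; also added: fluorescent TMR peptide probe; schedule: 1 h incubation at room temperature before polarization reading; technique: fluorescence polarization from S- and P-plane intensities, G-factor corrected; control set: unlabelled peptide and DMSO controls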
LANA-H2B inh – blocks KSHV LANA binding to histone H2A/H2B. cell-free LANA-H2A/H2B peptide, fluorescence polarization. inhibition, % (concentration not given with the values). 320,000 tested, 0.6% active; in the data active = inhibition mostly above about 10%, no sharp cut-off; inactive = mostly below about 6.7%
Target sequence (Q9QR71 whole entry, looked up): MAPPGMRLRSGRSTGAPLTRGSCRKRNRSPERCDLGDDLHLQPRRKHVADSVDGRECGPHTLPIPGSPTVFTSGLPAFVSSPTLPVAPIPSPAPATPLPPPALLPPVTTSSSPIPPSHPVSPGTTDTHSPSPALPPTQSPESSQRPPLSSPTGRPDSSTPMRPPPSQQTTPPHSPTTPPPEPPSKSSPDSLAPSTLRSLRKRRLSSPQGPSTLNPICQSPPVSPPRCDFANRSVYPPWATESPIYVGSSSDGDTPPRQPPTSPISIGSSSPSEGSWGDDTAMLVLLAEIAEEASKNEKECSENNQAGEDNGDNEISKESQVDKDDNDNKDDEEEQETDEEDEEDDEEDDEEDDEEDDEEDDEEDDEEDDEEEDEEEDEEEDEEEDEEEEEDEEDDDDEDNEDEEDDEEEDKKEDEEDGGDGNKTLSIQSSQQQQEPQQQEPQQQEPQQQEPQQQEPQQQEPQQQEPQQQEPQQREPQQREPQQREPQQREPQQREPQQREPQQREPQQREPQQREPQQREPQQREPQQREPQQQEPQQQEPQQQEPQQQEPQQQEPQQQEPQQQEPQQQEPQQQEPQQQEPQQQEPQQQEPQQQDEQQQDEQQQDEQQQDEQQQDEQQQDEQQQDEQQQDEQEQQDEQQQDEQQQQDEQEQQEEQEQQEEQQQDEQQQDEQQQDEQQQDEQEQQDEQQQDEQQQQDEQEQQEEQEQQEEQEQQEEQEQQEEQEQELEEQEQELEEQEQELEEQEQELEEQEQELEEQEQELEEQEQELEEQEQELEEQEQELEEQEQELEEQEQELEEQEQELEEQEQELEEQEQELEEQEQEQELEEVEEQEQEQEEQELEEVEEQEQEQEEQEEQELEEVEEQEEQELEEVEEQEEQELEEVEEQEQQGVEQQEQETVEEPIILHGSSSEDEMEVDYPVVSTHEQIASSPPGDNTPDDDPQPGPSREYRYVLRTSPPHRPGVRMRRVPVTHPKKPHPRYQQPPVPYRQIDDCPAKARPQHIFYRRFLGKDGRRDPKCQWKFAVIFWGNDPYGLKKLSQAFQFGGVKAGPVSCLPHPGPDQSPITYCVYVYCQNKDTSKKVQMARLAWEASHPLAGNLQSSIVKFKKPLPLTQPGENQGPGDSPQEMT
LANA DNA inh – inhibitors of KSHV LANA C-terminal domain DNA binding | MBP-C-LANA/FAM-LBS DNA binding, fluorescence polarization | inhibition, % at 9 µM | 340,000 tested, 0.078% active;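 active = highest replicate inhibition at or above 60% at 9 µM, even if other replicates fall short; inactive = all replicates below 60% inhibition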;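 note: 0% = neutral control wells and 100% = 4 µM acridine orange control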
CAL PDZ FP-2 – CAL PDZ (human) peptide binding inhibition; Q9HD26; AID 602252; 300,000 tested, 0.92% active; purified CAL PDZ, TMR-peptide fluorescence polarization, 1 h; inhibition, % at 24.9 µM;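 active = mean inhibition of at least 30% with at least half of replicates also reaching 30%; inconclusive = no clear call, values can overlap the other calls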;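 note: 0% = DMSO neutral control and 100% = excess unlabeled competitor peptide PRC23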
Keap1-Nrf2 PPI – Keap1-Nrf2 (human) interaction inhibition; Q14145; Keap1 Kelch-Nrf2 peptide fluorescence polarization, 1536-well; inhibition, % at 9.4 µM; 340,000 tested, 0.15% active; AID 504523; in the data active = inhibition above about 12%; inconclusive = no clear call, values can overlap the other calls; inactive = below about 7.3%;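 note: human Keap1 Kelch domain with fluorescein labeled Nrf2 9mer peptide probe; 0% = neutral control wells and 100% = peptide positive control; higher means more block of Keap1 binding to Nrf2 peptide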
CaV13 FRET inh – Primary screen for inhibitors of IQ motif and Ca2+-dependent inactivation inhibitor domain binding in CACNA1D, Förster resonance energy transfer in living cells, … | inhibition, % at 12.3 µM | 340,000 tested, 0.098% active | AID 743397 | HEK cells, CFP/YFP FRET ICDI-IQ, plate reader, 10 min; percent FRET-ratio fall versus neutral wells;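 active = mean replicate inhibition of at least 30% and at least 1% of replicates passing that level; inconclusive = only one of the two criteria is met; inactive = neither criterion is met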;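 note: 0% = median of the neutral control wells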
Starred values were filed as active, the others as inactive; u = inconclusive; x = no result shown; + = active, no number.

SMILES	CAL PDZ FP-1	LANA-H2B inh	LANA DNA inh	CAL PDZ FP-2	Keap1-Nrf2 PPI	CaV13 FRET inh
O=C(CCNC(=O)c1ccc(Br)cc1)NCCCN1CCOCC1	0	51*	1	x	-2	-5
CN(C)C1(CNC(=O)C2CCC(=O)N(CCc3ccc(Cl)cc3)C2)CCCCC1 (centres undefined)	88*	-5	0	-5	0	-6
CCCN1CCN(C(=O)c2ccc(CS(=O)c3ccc(Br)cc3)o2)CC1 (centres undefined)	x	x	x	x	x	35*
CC1=C(O)C(=O)C(C2=C(O)C(=O)C(C)=C(O)C2=O)=C(O)C1=O	0	x	61*	2	-2	x
O=C(Nc1ccc(Cl)c(Cl)c1)Nc1cc(C(=O)NC2CC2)ccc1Cl	x	17*	x	x	x	x
Cc1c(N=Cc2ccc(Cl)o2)c(=O)n(-c2ccccc2)n1C	0	23*	0	x	-4	-8
COc1ccc2cc(/C=N/NC(=O)CN(c3ccccc3OC)S(=O)(=O)c3ccccc3)c(Cl)nc2c1	x	x	x	x	x	-2
COc1ccc(-c2nn(-c3ccccc3)cc2/C=C/C(=O)N2CCOCC2)cc1OC	-1	1	0	53*	-3	-3
Cc1ccccc1C(=O)N(C)[C@H]1C[C@H]2c3[nH]c4c(-c5ccccc5)cccc4c3CCN2C(=O)[C@H]1[C@H](C)O	x	x	x	x	x	-5
CCCS(=O)(=O)NC(=O)C1(C)CCN(C(=O)c2nc(C)oc2C)C1 (centres undefined)	x	x	x	x	x	-7
O=C(NCc1ccco1)C1CCC(N2C(=O)c3ccccc3C2=O)CC1 (centres undefined)	-2	23*	0	-1	-3	-9
O=C(c1ccccc1)N1CCC2CCN(CCc3ccccc3)CC21 (centres undefined)	x	x	x	x	x	-12
CN(C)C(=O)c1ccc(-c2cc3onc(-c4ccccc4)c3c(=O)n2C)cc1	0	-2	2	0	-3	-4
CCOC(=O)C1CCN(c2nc(-c3ccccc3)nc3c2oc2ccccc23)CC1	0	1	-3	-16	-1	-5
COc1ccc(OC)c(NC(=O)c2cccc(NC(=O)c3ccccc3C(=O)O)c2)c1	0	-1	3	-1	-2	-18
CC1=CC(C)(C)Nc2ccc(OC(=O)C(Cc3ccccc3)N3C(=O)c4ccccc4C3=O)cc21 (centres undefined)	-1	-3	0	68*	-4	0
COC(=O)C1=C(C)N(Cc2ccccc2C(F)(F)F)C(=NCc2ccc(OC)cc2)NC1c1ccccc1C(F)(F)F (centres undefined)	x	x	x	x	x	-13
CCOCc1nnc(NC(=O)C2CC(=O)N(CCc3ccc(F)cc3)C2)s1 (centres undefined)	-3	-2	1	-5	0	-3
CCc1ccccc1NC(=O)CN1CCN(C(=O)CNC(=O)c2ccccc2F)CC1	-3	+	2	-4	-3	-5
CC#CC[N+](C)(CC#CC)CC(=O)c1ccccc1	1	-2	1	58*	3	-7
O=c1cc2c(=O)oc3cc(O)c(O)oc3c2c(O)c1O	x	x	112*	-3	-3	-19
CCN(CC)CCNC(=O)C(=O)Nc1cc2c3c(c1)CCC(=O)N3CCC2	-1	0.9*	-1	1	-8	-4
COc1ccc(CC(=O)NCC2CCCN(Cc3cccc(SC)c3)C2)cc1 (centres undefined)	x	-6	1	-6	-3	-5
COc1ccc(NC(=O)CSc2nnnn2-c2ccc(OC)cc2)cc1	-2	6	2	0	-2	-4
CN(C(=O)CS(=O)(=O)c1cn(CC(=O)N2CCOCC2)c2ccccc12)c1ccccc1	-2	34*	1	x	-5	-16
SMILES	CAL PDZ FP-1	LANA-H2B inh	LANA DNA inh	CAL PDZ FP-2	Keap1-Nrf2 PPI	CaV13 FRET inh
O=c1c(-c2cccs2)nc2ccccc2n1C(c1ccccn1)c1nc2ccccc2[nH]1 (centres undefined)	x	x	x	x	x	-3
Cc1nc(-c2ccc(NC(=O)Cc3ccccc3)cc2)cs1	x	4	-1	66*	-10	-4
CN(c1cccc(Cl)c1)S(=O)(=O)c1cccc(C(=O)NCc2ccncc2)c1	0	53*	4	x	7	-3
COC(=O)[C@]12C[C@H](CC(=O)NCc3cccs3)C(=O)N(Cc3ccc4c(c3)OCO4)C1=C[C@H](C(C)(C)C)O[C@@H]2C	x	x	x	x	x	-9
COc1ccc(C2N3CC4(C)CN2CC(C)(C3)C4O)cc1OC (centres undefined)	-3	3	0	-8	-1	-4
NC(=O)c1ncn([C@@H]2O[C@H](C(=O)N[C@H](Cc3c[nH]c4ccccc34)C(=O)N3CCN(CC(=O)N4CCCC4)CC3)[C@@H](O)[C@H]2O)n1	x	x	x	x	x	-3
CC1(C)C(CSc2nc3ccccc3[nH]2)C1(Cl)Cl (centres undefined)	-6	2	1	-2	-1	-4
CC1(C)C(C#N)=C(N)OC2=C1C(=O)CCC2	-4	18*	-1	-3	-6	-8
O=C(C(=O)N1CCN(S(=O)(=O)c2cccc3ccccc23)CC1)c1cccc(C(F)(F)F)c1	x	x	x	x	x	-8
COc1cccc(NC(=O)CN(C)C(=O)c2cc(-c3ccc(C)o3)nc3ccccc23)c1	0	60*	0	x	-8	-16
CCCOc1nc(C)cc(COC)c1C(N)=O	1	-1	32	-4	-3	8
O=C1c2ccccc2-c2onc3ccc(NCCCn4ccnc4)c1c23	x	176*	x	x	x	x
c1ccc(-c2cnc(CSc3nnc4ccccn34)o2)cc1	0	-4	-1	57*	-3	-5
CCOC(=O)C1(CCOC)CCN(Cc2nc(-c3cccs3)oc2C)CC1	-1	-4	0	-7	0	-6
CCOC(=O)C1(CCOc2ccccc2)CCN(Cc2cnc(SC)nc2)CC1	-1	-5	1	46*	-4	-6
CC(=O)C1=C(C)N(Cc2ccc(F)cc2)C(=S)NC1c1ccc(Cl)cc1 (centres undefined)	x	x	x	x	x	-2
CCOC(=O)/C=C1/SCC(=O)N1Cc1ccc(Br)cc1	-1	x	1	-3	-4	-5
Cc1ccc(S(=O)(=O)NC(CC(C)C)C(=O)N2CC(C)OC(C)C2)cc1 (centres undefined)	0	1	0	75*	3	-9
CCNc1ccc(C(=O)NN=C2CCCC2)cc1[N+](=O)[O-]	0	-5	-2	32*	-2	-4
c1ccc(Nc2ccccn2)nc1	-2	8.3*	-1	-11	-1	5
CSc1ncnc2c1ncn2CCCNCC(c1ccccc1)c1ccccc1	x	x	x	x	x	-6
N#CC1=C(N)OC2=C(C(=O)CCC2)C12CCC1(CC2)OCCO1	0	-2	1	-2	0	-3
COC(=O)c1cc2c(c3c4cc(F)ccc4n(S(=O)(=O)c4ccc(C)cc4)c13)C(=O)N(Cc1ccc(N(C)C)cc1)C2	x	x	x	x	x	-3
Cc1ccc(NC(=O)CS(=O)(=O)c2cn(CC(=O)N3CCOCC3)c3ccccc23)cc1	-3	18*	-1	-6	-2	-6

Screening results: PubChem BioAssay, Broad Institute
